In series [1] the target is T1, Prostaglandin D2 receptor 2 (Homo sapiens, UniProt Q9Y5Y4).
T1 sequence (Q9Y5Y4 whole entry): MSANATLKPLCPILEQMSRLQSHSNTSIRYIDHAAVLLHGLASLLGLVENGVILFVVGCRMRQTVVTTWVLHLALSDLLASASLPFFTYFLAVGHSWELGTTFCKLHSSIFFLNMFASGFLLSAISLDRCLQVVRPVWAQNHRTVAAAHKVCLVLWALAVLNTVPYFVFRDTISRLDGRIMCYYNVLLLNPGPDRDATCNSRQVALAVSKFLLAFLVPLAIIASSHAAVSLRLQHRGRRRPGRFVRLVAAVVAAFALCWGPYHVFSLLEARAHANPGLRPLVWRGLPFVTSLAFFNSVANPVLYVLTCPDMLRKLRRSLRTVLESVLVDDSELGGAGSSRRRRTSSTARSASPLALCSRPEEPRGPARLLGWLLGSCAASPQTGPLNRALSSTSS
The series is described as follows: Antagonist activity at human CRTh2 receptor expressed in HEK cells assessed as inhibition of PGD2-induced calcium flux. Format: functional, cell-based, HEK293. For orientation: A change in cytosolic calcium serves as a functional read-out for many receptors and channels.

Series [2] concerns the target T1, Prostaglandin D2 receptor 2. The series is described as follows: Displacement of [3H]PGD2 from human CRTH2 receptor. In outline: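 Radioligand binding with ³H-PGD₂ as the labelled ligand; IC₅₀ reported as mean of n >2 measurements.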
A general note: In a radioligand displacement assay an active substance lowers the binding of a labelled ligand.

Series [3] deals with Aldo-keto reductase family 1 member B1 (Rattus norvegicus, UniProt P07943). Nature of the series: Inhibition of rat aldose reductase.
A short description of series [4]: Half life in Sprague-Dawley rat at 1 mg/kg, iv. Format: ADME, organism-based. The arrangement: dose 1 mg/kg, route intravenous. As to conditions: in vivo.
A short description of series [5]: Intrinsic clearance in rat hepatocytes assessed as per 1 x 10^6 cells.
Series [6] can be described thus: Inhibition of human recombinant aldose reductase 2 after 15 mins by spectrophotometry analysis.
A short description of series [7]: Volume of distribution at steady state in Sprague-Dawley rat at 1 mg/kg, iv. The arrangement: dose 1 mg/kg, route intravenous. As to conditions: in vivo, read-out: Vdss. Format: ADME, organism-based.
Series [8] addresses Aldehyde reductase AKR1A1 (Homo sapiens). The series is described as follows: Inhibition of human recombinant aldose reductase 1 after 15 mins by spectrophotometry analysis.
The nature of series [9]: Clearance in Sprague-Dawley rat at 1 mg/kg, iv. Format: ADME, organism-based. Set-up: dose 1 mg/kg, route intravenous. As to conditions: in vivo.
The nature of series [10]: Oral bioavailability in Sprague-Dawley rat at 3 mg/kg. Format: ADME, organism-based. Particulars: in vivo.
The species entered for another series is Homo sapiens. The series is described as follows: Selectivity ratio of IC50 for human recombinant aldose reductase 1 to IC50 for human CRTh2 receptor. In outline:
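Ratio of two IC50s from separate assays. […] ALR1 activity was followed at […] as NADPH oxidation, at 22 °C. All reagents except NADPH were preincubated 15 min before NADPH started the reaction. Initial linear rates were corrected for non-enzymatic NADPH oxidation, and % inhibition was taken against no-compound control.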

Series [11] is described as follows: Lipophilicity, log D of the compound at pH 7.4. Particulars: buffer.
Series [12] addresses T1, Prostaglandin D2 receptor 2. Nature of the series: Antagonist activity against human CRTh2 receptor in human eosinophils assessed as inhibition of DK-PGD2-induced CD11b expression. Format: functional.
For the next series, the target named is Cytochrome P450 3A4 (Homo sapiens, UniProt P08684). The series is described as follows: Inhibition of CYP3A4. Format: ADME.
Another series has as its target Cytochrome P450 2C9 (Homo sapiens, UniProt P11712). Nature of the series: Inhibition of CYP2C9. Format: ADME.
Series [13] deals with Prostaglandin G/H synthase 1 (Homo sapiens) (UniProt P23219). The series is described as follows: Inhibition of COX1 assessed as inhibition of arachidonic acid-induced platelet aggregation at >/= 1 uM.
The nature of series [14]: Oral bioavailability in Sprague-Dawley rat at 4 mg/kg. Format: ADME, organism-based. As to conditions: in vivo.
In the next series the target is Cytochrome P450 2D6 (Homo sapiens, UniProt P10635). The series is described as follows: Inhibition of CYP2D6. Format: ADME.
Another series concerns the target T2, Cytochrome P450 1A2 (Homo sapiens, UniProt P05177).
T2 sequence (P05177 whole entry): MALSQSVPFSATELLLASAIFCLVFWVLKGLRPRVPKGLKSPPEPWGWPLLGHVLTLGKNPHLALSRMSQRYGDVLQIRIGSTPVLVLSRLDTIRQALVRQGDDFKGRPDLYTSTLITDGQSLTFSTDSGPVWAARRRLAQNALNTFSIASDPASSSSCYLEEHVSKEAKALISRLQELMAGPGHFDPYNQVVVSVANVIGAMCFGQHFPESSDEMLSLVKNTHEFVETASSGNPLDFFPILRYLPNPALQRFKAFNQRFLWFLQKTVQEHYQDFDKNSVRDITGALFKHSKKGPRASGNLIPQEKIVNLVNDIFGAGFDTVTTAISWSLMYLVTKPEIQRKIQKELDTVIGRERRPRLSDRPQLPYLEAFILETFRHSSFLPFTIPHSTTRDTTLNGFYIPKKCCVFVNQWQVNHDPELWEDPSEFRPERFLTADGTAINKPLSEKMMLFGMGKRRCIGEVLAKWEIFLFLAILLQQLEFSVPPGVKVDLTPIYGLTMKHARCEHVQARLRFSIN
Nature of the series: Inhibition of CYP1A2. Format: ADME.

Series [15] deals with T3, Thromboxane A2 receptor (Homo sapiens) (UniProt P21731).
T3 sequence (whole entry): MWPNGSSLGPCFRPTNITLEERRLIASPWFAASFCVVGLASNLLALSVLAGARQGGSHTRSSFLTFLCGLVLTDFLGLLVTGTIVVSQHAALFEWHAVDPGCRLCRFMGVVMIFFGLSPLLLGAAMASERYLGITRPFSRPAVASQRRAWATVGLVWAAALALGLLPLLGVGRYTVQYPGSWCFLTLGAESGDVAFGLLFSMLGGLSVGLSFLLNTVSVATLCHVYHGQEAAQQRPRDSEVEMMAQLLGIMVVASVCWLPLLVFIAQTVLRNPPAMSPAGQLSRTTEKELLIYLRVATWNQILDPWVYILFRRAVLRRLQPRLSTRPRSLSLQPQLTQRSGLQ
The series is described as follows: Antagonist activity at prostanoid TP receptor assessed as inhibition of arachidonic acid-induced platelet aggregation at >/= 1 uM. Format: functional.

For series [16], the target named is T4, Prostaglandin D2 receptor (Homo sapiens) (UniProt Q13258).
T4 sequence (whole entry): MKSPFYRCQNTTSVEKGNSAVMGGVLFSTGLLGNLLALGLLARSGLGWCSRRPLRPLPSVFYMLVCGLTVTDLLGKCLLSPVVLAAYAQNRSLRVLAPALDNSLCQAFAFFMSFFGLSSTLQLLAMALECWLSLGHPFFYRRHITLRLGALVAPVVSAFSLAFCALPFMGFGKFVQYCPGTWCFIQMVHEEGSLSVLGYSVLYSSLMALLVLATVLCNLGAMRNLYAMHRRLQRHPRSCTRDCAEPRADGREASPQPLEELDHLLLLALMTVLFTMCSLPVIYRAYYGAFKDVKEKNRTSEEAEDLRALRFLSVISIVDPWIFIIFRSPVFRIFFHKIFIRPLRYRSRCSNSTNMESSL
Nature of the series: Antagonist activity at prostanoid DP1 receptor. Format: functional.

Broadly, the IC50 is the concentration that gives 50% inhibition. By half-life is commonly meant the time in which the quantity being followed falls by half. A lower half-life goes with rapid decline. For orientation: hepatocyte CLint means the rate of metabolic loss divided by the concentration. As a reminder, the clearance is the volume of plasma or blood freed of the substance per unit of time. Broadly, the bioavailability is the share of a dose that reaches the circulation, judged against a reference dose that is usually intravenous. Read a low bioavailability as poor availability. The term logD denotes the decadic logarithm of the distribution of all forms, ionised or not, between an organic phase and buffer at a given pH. Low readings indicate lower lipophilicity, high ones higher lipophilicity.

Active and inactive are the calls of the source. No cut-off for these calls is given here.

Cytochrome P450 2D6, sequence (P10635 whole entry): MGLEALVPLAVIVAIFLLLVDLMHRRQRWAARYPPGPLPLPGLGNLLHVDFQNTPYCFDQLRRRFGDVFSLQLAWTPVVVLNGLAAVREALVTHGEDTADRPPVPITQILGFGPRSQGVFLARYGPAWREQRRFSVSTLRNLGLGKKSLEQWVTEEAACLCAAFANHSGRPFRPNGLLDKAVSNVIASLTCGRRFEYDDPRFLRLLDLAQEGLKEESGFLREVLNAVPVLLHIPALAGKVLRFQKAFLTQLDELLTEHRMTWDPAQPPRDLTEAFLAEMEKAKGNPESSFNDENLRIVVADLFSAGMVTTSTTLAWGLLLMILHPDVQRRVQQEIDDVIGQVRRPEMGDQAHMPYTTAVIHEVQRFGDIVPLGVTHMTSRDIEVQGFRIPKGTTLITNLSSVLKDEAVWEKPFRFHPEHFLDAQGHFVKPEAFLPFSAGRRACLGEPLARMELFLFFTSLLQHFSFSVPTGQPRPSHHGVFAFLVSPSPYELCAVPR
Prostaglandin G/H synthase 1 (Homo sapiens), sequence (P23219 whole entry): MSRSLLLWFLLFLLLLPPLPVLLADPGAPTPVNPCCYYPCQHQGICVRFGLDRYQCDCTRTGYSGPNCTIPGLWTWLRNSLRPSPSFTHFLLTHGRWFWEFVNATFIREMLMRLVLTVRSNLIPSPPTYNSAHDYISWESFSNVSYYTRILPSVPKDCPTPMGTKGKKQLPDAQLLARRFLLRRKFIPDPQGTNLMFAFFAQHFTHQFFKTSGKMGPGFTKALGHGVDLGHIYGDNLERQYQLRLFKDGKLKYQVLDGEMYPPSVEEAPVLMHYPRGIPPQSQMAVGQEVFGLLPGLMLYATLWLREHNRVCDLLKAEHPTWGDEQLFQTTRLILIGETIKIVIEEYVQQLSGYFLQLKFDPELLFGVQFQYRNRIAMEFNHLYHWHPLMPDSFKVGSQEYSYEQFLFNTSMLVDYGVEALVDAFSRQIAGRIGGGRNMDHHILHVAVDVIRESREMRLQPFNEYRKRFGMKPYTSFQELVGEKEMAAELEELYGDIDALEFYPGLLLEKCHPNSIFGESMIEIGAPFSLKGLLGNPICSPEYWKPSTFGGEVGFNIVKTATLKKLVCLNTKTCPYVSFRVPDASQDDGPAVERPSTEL
Cytochrome P450 2C9, sequence (P11712 whole entry): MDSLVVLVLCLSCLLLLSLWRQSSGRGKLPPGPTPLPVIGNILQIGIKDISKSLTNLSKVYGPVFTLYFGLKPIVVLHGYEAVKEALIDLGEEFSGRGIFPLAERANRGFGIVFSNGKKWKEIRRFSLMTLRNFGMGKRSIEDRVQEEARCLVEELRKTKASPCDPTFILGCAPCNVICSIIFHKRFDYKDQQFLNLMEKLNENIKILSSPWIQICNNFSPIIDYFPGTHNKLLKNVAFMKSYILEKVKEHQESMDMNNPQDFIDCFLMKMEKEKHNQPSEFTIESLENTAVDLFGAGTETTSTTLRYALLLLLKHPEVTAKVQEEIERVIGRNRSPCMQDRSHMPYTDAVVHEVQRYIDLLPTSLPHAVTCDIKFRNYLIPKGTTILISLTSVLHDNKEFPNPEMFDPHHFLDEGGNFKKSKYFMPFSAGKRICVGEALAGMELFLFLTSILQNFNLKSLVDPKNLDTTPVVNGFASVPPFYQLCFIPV
Cytochrome P450 3A4, sequence (P08684 whole entry): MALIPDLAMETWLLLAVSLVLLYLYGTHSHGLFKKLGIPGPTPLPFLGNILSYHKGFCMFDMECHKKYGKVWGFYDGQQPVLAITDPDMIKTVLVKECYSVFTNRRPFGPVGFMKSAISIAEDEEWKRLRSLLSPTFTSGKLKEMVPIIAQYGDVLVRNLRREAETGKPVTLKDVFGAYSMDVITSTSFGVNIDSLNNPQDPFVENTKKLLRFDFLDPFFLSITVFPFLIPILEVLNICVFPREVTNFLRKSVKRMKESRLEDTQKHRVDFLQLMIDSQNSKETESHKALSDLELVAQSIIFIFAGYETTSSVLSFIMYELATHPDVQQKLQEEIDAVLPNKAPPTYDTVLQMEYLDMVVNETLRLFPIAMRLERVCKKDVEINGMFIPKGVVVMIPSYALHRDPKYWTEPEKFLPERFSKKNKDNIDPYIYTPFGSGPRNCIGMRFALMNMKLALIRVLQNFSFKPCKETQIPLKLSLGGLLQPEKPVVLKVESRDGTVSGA

As for `Cc1ccc2c(c1)c(Sc1ccccc1)c(C)n2CC(=O)O`, the IC50 worked out at 25 nM in series [1], 20 nM in series [2] and 157 nM in [3].
For `CC(=O)Nc1cccc2c1c(S(=O)(=O)c1ccc(Cl)cc1)c(C)n2CC(=O)O`, the half-life in [4] is 0.9 h. Besides, the intrinsic clearance (hepatocyte CLint) in series [5] is < 1 µL/min/1e6 cells. For the same molecule, the IC50 in series [6] stood at 4470 nM; in series [8], 708 nM; in [2] it was 7.1 nM. Further, the Vd in [7] is 0.2 L/kg. In series [9], this molecule registered a clearance of 4 mL/min/kg. In series [10], the bioavailability was < 10%. Also, the Ratio IC50 in the series listed under Homo sapiens is 100. In addition, in series [11], the logD stood at 0.4.
Regarding `CC(=O)Nc1cccc2c1c(Sc1ccc(Cl)cc1)c(C)n2CC(=O)O` [AZD1981], the IC50 in [12] is 10 nM; at Cytochrome P450 3A4, > 10000 nM; against Cytochrome P450 2C9, > 10000 nM; at Cytochrome P450 2D6, > 10000 nM; in [6], 2510 nM; against Cytochrome P450 1A2, > 10000 nM. Further, in series [2], the IC50 was determined as 4.3 nM. In series [4], this molecule gave a half-life of 1.9 h. The inhibition entry in series [13] and in series [15] was “inactive” in each case. In addition, in [14], the bioavailability was 63%. Also, in [5], the hepatocyte CLint was found to be 1 µL/min/1e6 cells. Also, the Vd in series [7] came out at 0.5 L/kg. In series [16], the outcome was inactive. In series [9], this molecule returned a clearance of 4 mL/min/kg. Further, the logD in series [11] was -0.2.
